A selection: hits, their analogues and other compounds. The true share with any hit is near 2.9%.
SENP8 block-1: blocks human SENP8 cleavage of Nedd8 substrate | inhibition, % at 20 µM | recombinant SENP8, Nedd8 substrate fluorescence | 0.64% of 360,000 active | AID 602440; in the data active = inhibition mostly above about 40%, no sharp cut-off; inactive = mostly below about 27%
SENP6 inh: SENP6 protease inhibition | Q9GZR1 | Recombinant SENP6 catalytic domain, aminoluciferin luminescence | inhibition, % at 10 µM | 1.8% of 330,000 active | AID 2599;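 active = inhibition above about 50% at the single tested dose, limit read from the data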
SENP1 FRET inh: SENP1 (human) catalytic domain inhibition. recombinant SENP1 catalytic domain, CyPet-SUMO1-YPet FRET cleavage. inhibition, % at 10 µM. 0.21% of 360,000 active;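 active = inhibition at least 30% at 10 µM, raw YFP signal under a set limit, fluorescence ratio 0.5 to 1.5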
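Compound: 10 µM single point, 0.5% DMSO; Test system: hSENP1 catalytic domain, recombinant; Timing: 50 min reaction at room temperature; Technique: FRET, CFP and YFP emission; Control set: no-enzyme wells low, DMSO-plus-enzyme wells high control.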
SENP7 block: inhibitors of human SENP7 protease. recombinant SENP7, Z-RLRGG-aminoluciferin luminescence, 40 min. inhibition, % at 5 µM. 1.5% of 330,000 active. Q9BQF6. AID 434973;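 active = inhibition above about 50% at the single test dose, limit read from the data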
Apaf-1 inh: human Apaf-1 inhibition. AID 489030. O14727. 0.71% of 330,000 active. inhibition, % at 20 µM. reconstituted apoptosome caspase-3 activity, DEVD-Rh110 fluorescence; active = inhibition of at least 40% at 20 µM
Target sequence (O14727 whole entry, looked up): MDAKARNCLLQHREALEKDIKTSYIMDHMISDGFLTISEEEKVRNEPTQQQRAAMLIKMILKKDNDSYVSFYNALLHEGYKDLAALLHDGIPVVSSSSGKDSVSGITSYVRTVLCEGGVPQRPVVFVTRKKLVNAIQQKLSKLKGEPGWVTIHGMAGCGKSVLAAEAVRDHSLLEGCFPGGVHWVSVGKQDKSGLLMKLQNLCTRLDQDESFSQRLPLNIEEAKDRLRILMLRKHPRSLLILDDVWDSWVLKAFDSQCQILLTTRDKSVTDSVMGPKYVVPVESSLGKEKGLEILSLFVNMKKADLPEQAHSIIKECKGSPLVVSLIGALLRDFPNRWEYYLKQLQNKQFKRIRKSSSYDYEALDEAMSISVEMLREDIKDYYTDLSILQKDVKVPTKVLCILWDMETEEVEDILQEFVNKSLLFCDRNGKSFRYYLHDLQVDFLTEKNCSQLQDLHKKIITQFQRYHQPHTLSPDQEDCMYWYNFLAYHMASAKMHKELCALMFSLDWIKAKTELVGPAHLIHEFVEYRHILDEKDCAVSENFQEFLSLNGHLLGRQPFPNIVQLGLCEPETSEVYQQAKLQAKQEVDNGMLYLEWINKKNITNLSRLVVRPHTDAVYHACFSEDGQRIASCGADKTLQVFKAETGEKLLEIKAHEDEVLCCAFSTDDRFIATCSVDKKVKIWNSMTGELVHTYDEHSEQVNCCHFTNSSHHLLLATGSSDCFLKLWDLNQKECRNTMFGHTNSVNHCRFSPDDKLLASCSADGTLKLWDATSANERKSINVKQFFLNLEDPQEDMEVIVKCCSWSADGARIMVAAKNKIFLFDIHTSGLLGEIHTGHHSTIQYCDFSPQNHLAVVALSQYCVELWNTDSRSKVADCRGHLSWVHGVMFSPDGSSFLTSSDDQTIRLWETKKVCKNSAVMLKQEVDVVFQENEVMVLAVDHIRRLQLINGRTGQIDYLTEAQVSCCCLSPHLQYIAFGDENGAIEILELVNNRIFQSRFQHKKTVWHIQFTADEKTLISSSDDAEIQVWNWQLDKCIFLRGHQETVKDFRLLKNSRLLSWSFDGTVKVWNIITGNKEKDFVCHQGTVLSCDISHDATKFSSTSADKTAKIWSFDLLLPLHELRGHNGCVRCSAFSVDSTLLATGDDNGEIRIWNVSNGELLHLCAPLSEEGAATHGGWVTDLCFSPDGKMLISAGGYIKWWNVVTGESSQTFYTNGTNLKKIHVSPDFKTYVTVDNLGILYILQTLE
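Material: reconstituted apoptosome with Apaf-1, cytochrome c, caspase-9, procaspase-3, dATP / Buffer or medium: pH 7.5 Hepes buffer with CHAPS, BSA, DTT / Also added: cytochrome c with DEVD-Rh110 / Schedule: compound with Apaf-1, dATP, procaspase-3 30 min, then 50 min reaction, room temperature / Technique: rhodamine 110 fluorescence at Ex 480/Em 540 nm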
SENP8 block-2: blocks the human protease SENP8 | Q96LD8 | purified SENP8, Z-RLRGG-aminoluciferin cleavage, luminescence | inhibition, % at 10 µM | 1.2% of 330,000 active | AID 2540; in the data active = inhibition above about 50%
SENP8 conf: confirmation of human SENP8 protease inhibitors; shares compounds with SENP7 block; Recombinant SENP8, Z-RLRGG-aminoluciferin luminescence, 60 min; inhibition, % at 12.5 µM; 40% of 6,200 active; AID 488912;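 active = mean inhibition across replicates above about 50%, limit read from the data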
SENP6 confirm: confirmation of human SENP6 protease inhibitors; shares compounds with SENP7 block; recombinant SENP6, Z-RLRGG-aminoluciferin luminescence; inhibition, % at 12.5 µM; 58% of 6,200 active
SENP7 conf: confirmation of human SENP7 protease inhibitors | recombinant SENP7, Z-RLRGG-aminoluciferin luminescence, 40 min | shares compounds with SENP7 block | inhibition, % at 12.5 µM | 69% of 6,200 active
Casp3 select: caspase-3 inhibition (SENP selectivity assay); shares compounds with SENP7 block; purified caspase-3, Z-DEVD-aminoluciferin luminescence, 60 min; inhibition, % at 12.5 µM; 60% of 6,200 active;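 active = mean inhibition above about 50%, limit read from the data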
SENP luc ctr: luminescence interference (SENP counter-screen); 39% of 6,200 active; inhibition, % at 12.5 µM; Pre-incubated SENP8/Z-RLRGG-aminoluciferin, luciferase luminescence interference; shares compounds with SENP7 block;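 active = mean inhibition above about 50% when retested at one dose, limit read from the data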
Large screens that a line does not name were inactive (follow-up assays come after a bar, where shown).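 The calls were made as follows, unless noted: active = mean inhibition above about 50% in the one-dose retest (limit read from the data); inactive = the rest.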

O=C(c1cc(COc2c(F)cccc2F)on1)N(Cc1ccccc1)CC1CC1	none
CC[C@]12c3[nH]c4ccc(OC)cc4c3CCN1C(=O)C(CC(=O)NCC13CC4CC(CC(C4)C1)C3)C[C@@H]2C(=O)N1CCN(C(=O)c2ccco2)CC1 (some centres undefined)	none (no result: SENP6 inh, SENP8 block-2)
CCC(O)c1cnc(OCc2ccccc2)nc1OCc1ccccc1 (centres undefined)	none (no result: SENP6 inh, SENP7 block, Apaf-1 inh, SENP8 block-2)
O=C(CSc1ccccn1)N/N=C/c1cc([N+](=O)[O-])ccc1O	SENP8 block-1 27, SENP6 inh 52 | SENP8 conf inactive | SENP6 confirm inactive | SENP7 conf 65 | Casp3 select 58 | SENP luc ctr inactive
Cc1nc(Nc2nc3ccccc3o2)nc(C)c1C	SENP6 inh 58.0, SENP7 block 63.2 | SENP8 conf inactive | SENP6 confirm 51.7 | SENP7 conf 86.9 | Casp3 select 80.5 | SENP luc ctr inactive
Cc1cccc(NC(=O)N2CCc3ccccc3C2)c1C	none
CC(=O)Nc1cc2nn(-c3ccccc3)nc2cc1C	SENP6 inh 78, SENP7 block 77, SENP8 block-2 72 | SENP8 conf inactive | SENP6 confirm inactive | SENP7 conf 87 | Casp3 select 79 | SENP luc ctr inactive
CCOc1ccc(CNC(=O)CN2C(=O)CSc3ccc(S(=O)(=O)N4CCOCC4)cc32)cc1	none (no result: SENP6 inh, SENP7 block, Apaf-1 inh, SENP8 block-2)
Cc1occc1C(=O)O/N=C(\N)c1ccc(Cl)cc1	SENP6 inh 53, SENP7 block 61 | SENP8 conf inactive | SENP6 confirm inactive | SENP7 conf 74 | Casp3 select 69 | SENP luc ctr 58
COc1ccc2c(c1)CC/C2=N\OC(=O)c1cccc(C)c1	SENP6 inh 86.2, SENP7 block 84.1, SENP8 block-2 71.8 | SENP8 conf inactive | SENP6 confirm inactive | SENP7 conf inactive | Casp3 select inactive | SENP luc ctr inactive
O=C(O/N=C1\CCCc2ccccc21)c1cccs1	SENP6 inh 88.2, SENP7 block 91.3, SENP8 block-2 85.8 | SENP8 conf inactive | SENP6 confirm 94.2 | SENP7 conf 101.3 | Casp3 select 90.1 | SENP luc ctr inactive
CC(C)NC(=O)c1sc2nc3c(c(-c4cccs4)c2c1N)CN(C)CC3	none
COc1ccccc1CNCc1ccc2c(c1)OCO2	none (no result: SENP6 inh, SENP7 block, Apaf-1 inh, SENP8 block-2)
CC/C(=N\NC(=O)c1nnn(-c2nonc2N)c1-c1cccc(OC)c1)c1ccc(C)cc1	none
C/C(=N\NC(=O)c1cc(Br)ccc1O)c1cccs1	SENP6 inh 63 | SENP8 conf inactive | SENP6 confirm inactive | SENP7 conf inactive | Casp3 select inactive | SENP luc ctr inactive
CN(C)c1ccc(/C=N/NC(=O)c2ccco2)cc1	SENP6 inh 65 | SENP8 conf inactive | SENP6 confirm inactive | SENP7 conf 81 | Casp3 select 83 | SENP luc ctr inactive
COc1ccc(C)cc1S(=O)(=O)N1CCCC(C(=O)NCc2ccccn2)C1 (centres undefined)	none
CCOC(=O)c1sc(NC(=O)c2sccc2C)cc1C	SENP6 inh 99, SENP7 block 100, SENP8 block-2 97 | SENP8 conf 100 | SENP6 confirm 101 | SENP7 conf 104 | Casp3 select 99 | SENP luc ctr 97
Cc1ccc(/C=C2\SC(=S)N(CCCC(=O)Nc3cccnc3)C2=O)cc1	SENP6 inh 57.9, SENP7 block 61.3, SENP8 block-2 51.5 | SENP8 conf inactive | SENP6 confirm inactive | SENP7 conf inactive | Casp3 select inactive | SENP luc ctr inactive
CCOc1ccc2nc(N3CCCCCC3)sc2c1	SENP6 inh 55.1, SENP7 block 61.9 | SENP8 conf 51.1 | SENP6 confirm 54.6 | SENP7 conf 83.6 | Casp3 select 50.3 | SENP luc ctr 57.2
COc1cc(OC)cc(C(=O)N(Cc2ccco2)c2c(N)n(Cc3ccccc3)c(=O)[nH]c2=O)c1	none (no result: SENP6 inh, SENP7 block, Apaf-1 inh, SENP8 block-2)
Cc1nn(-c2ccc(Cl)cc2Cl)c(=O)c2ccccc12	none
O=C(/C=C/c1ccccc1[N+](=O)[O-])NCCN1C(=O)S/C(=C\c2ccc(F)cc2)C1=O	SENP7 block 81 | SENP8 conf inactive | SENP6 confirm inactive | SENP7 conf inactive | Casp3 select inactive | SENP luc ctr inactive
Cn1c2ccccc2c(=O)c2cc(C#Cc3cccc(N)c3)ccc21	none
CC1CCC(C(C)C)C(OC(=O)Cn2c(-c3ccc(Br)cc3)[n+](C)c3ccccc32)C1 (centres undefined)	none
O=C(Nc1ccon1)c1cc2c(s1)CCCC2	SENP6 inh 89, SENP7 block 93, SENP8 block-2 84 | SENP8 conf inactive | SENP6 confirm 90 | SENP7 conf 100 | Casp3 select 92 | SENP luc ctr 63
C#CCOCCOCCOCCNc1nc(N2CCN(C(=O)CCCCCCCCCCNC(=O)[C@@H](CCSC)n3cc(CCO)nn3)CC2)nc(N2CCN(C(=O)CCCCCCCCCCNC(=O)[C@H](CCSC)n3cc(CCO)nn3)CC2)n1	none
Cc1c(N)cccc1[N+](=O)[O-]	none
O=C(O/N=C1\CCS(=O)(=O)c2sccc21)c1ccc(F)cc1	none
CCc1ccc(/C=C2/SC(=S)N(CCC(=O)Nc3ccc(C(=O)O)cc3)C2=O)cc1	SENP7 block 74.5, SENP8 block-2 84.9 | SENP8 conf inactive | SENP6 confirm inactive | SENP7 conf inactive | Casp3 select inactive | SENP luc ctr inactive
N/C(=N\OC(=O)c1ccco1)c1ccccc1	SENP6 inh 88, SENP7 block 81, SENP8 block-2 82 | SENP8 conf 74 | SENP6 confirm 75 | SENP7 conf 95 | Casp3 select 90 | SENP luc ctr 76
N/C(=N\OC(=O)c1ccco1)c1ccccn1	SENP6 inh 76, SENP7 block 78 | SENP8 conf 62 | SENP6 confirm 62 | SENP7 conf 91 | Casp3 select 92 | SENP luc ctr 76
Oc1ccccc1C1=Nc2nc3ccccc3n2C(c2ccccc2)C1 (centres undefined)	SENP6 inh 79, SENP7 block 71, SENP8 block-2 59 | SENP8 conf inactive | SENP6 confirm inactive | SENP7 conf inactive | Casp3 select inactive | SENP luc ctr inactive
CN1C(=O)S/C(=C/c2ccc(OCc3cccc(C(=O)O)c3)cc2)C1=O	SENP6 inh 92.4, SENP7 block 57.4, SENP8 block-2 77.6 | SENP8 conf 61.7 | SENP6 confirm 67.4 | SENP7 conf 58.3 | Casp3 select inactive | SENP luc ctr inactive
Cc1cc(C)c(C#N)c(N2CCCC(C(N)=O)C2)n1 (centres undefined)	none

Screening results as filed in PubChem BioAssay.
